In ChEMBL document CHEMBL1926627, “Synthesis and evaluation of novel modified γ-lactam prostanoids as EP4 subtype-selective agonists” (Bioorg Med Chem, 2012):

Assays:
[1] = biological target: T1, Prostaglandin E2 receptor EP1 subtype (Mus musculus, UniProt P35375); assay: Displacement of [3H]-PGE2 from mouse EP1 receptor expressed in CHO cells after 20 mins by liquid scintillation counter; assay type: cell-based
T1 sequence (P35375 whole entry): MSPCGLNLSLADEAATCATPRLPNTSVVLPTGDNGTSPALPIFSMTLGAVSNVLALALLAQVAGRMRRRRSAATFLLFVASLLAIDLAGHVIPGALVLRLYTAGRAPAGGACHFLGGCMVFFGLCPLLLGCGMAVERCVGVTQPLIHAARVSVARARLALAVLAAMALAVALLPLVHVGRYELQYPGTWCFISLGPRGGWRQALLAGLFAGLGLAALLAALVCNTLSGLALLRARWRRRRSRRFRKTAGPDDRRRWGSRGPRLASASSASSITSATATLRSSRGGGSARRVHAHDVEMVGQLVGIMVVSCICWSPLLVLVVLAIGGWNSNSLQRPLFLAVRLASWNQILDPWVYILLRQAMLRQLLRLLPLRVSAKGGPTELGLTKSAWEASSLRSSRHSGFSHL
Procedure, shortened: (§1)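 Membranes from CHO cells stably expressing mouse EP1–4, incubated with 2.5 nM [³H]PGE₂ and test compound at various concentrations in 10 mM KH₂PO₄–KOH, 1 mM EDTA, 10 mM MgCl₂, 0.1 mM NaCl, pH 6.0. Incubated 25 °C, 60 min (EP1: 20 min). Filtration on GF/B, ice-cold buffer wash, scintillation counting. Nonspecific binding with excess unlabeled PGE₂. IC50 from regression curve; Ki = IC50/(1+[L]/Kd).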

[2] = biological target: Prostaglandin E2 receptor EP4 subtype (Rattus norvegicus, UniProt P43114); assay: Agonist activity at rat EP4 receptor expressed in CHO cells assessed as cAMP production after 10 mins by radioimmunoassay; assay type: functional, cell-based
Procedure, shortened: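 CHO cells expressing rat EP4 seeded at 1×10^5 cells/well and grown 2 days. Washed with MEM, then 10 min at 37 °C in MEM with 2 µM diclofenac. Preincubated 10 min at 37 °C in assay medium with 1% BSA. Test compound added, 10 min at 37 °C. Stopped with ice-cold 10% trichloroacetic acid. cAMP measured by radioimmunoassay.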

[3] = biological target: Prostaglandin E2 receptor EP2 subtype (Mus musculus, UniProt Q62053); assay: Displacement of [3H]-PGE2 from mouse EP2 receptor expressed in CHO cells after 60 mins by liquid scintillation counter; assay type: cell-based; procedure, shortened: as §1
[4] = biological target: T2, Prostaglandin E2 receptor EP3 subtype (Mus musculus, UniProt P30557); assay: Displacement of [3H]-PGE2 from mouse EP3 receptor expressed in CHO cells after 60 mins by liquid scintillation counter; assay type: cell-based; procedure, shortened: as §1
T2 sequence (P30557 whole entry): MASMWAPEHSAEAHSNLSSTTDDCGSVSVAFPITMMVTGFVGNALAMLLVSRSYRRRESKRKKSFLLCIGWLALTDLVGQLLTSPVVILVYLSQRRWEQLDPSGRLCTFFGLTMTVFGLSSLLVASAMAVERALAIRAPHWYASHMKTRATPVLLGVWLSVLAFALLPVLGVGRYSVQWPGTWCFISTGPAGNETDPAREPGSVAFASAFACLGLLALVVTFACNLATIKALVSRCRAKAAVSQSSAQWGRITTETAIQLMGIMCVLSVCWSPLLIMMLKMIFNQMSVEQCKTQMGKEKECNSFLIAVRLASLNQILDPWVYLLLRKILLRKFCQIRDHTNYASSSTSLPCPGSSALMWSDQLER

[5] = biological target: Prostaglandin E2 receptor EP4 subtype (Mus musculus, UniProt P32240); assay: Displacement of [3H]-PGE2 from mouse EP4 receptor expressed in CHO cells after 60 mins by liquid scintillation counter; assay type: cell-based; procedure, shortened: as §1
Rattus norvegicus [6] = assay: Inhibition of LPS induced TNF-alpha production in po dosed Sprague-Dawley rat administered 30 mins before LPS challenge measured after 90 mins by ELISA; assay type: functional
Procedure, shortened: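 Seven-week-old Sprague–Dawley rats dosed orally with compound in sterile saline containing 20% HP-β-CD. LPS (1 mg/mL in sterile saline) given iv at 10 µg/2 mL/kg 30 min later. Blood drawn by aortic puncture into heparinized syringes 90 min after LPS. Plasma taken after centrifugation at 4 °C and frozen. Result given as ED50.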

Rattus norvegicus [7] = assay: Dose normalized cmax in rat at 1 mg/kg, po; assay type: ADME, organism-based; design: dose 1 mg/kg, route oral; settings: in vivo
Procedure, shortened: (§2)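 Rat PK after 1 mg/kg po and 0.1 mg/kg iv. Cmax and AUC normalized to a 1 mg/kg dose.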

Rattus norvegicus [8] = assay: Dose normalized AUC in rat at 1 mg/kg, po; assay type: ADME, organism-based; design: dose 1 mg/kg, route oral; settings: in vivo; procedure, shortened: as §2
[9] = Total clearance rat at 0.1 mg/kg, iv and 1 mg/kg, po; assay type: ADME, organism-based; settings: in vivo
Procedure, shortened: (§3)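 Rat pharmacokinetics measured after 1 mg/kg po and 0.1 mg/kg iv dosing.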

[10] = Volume of distribution at steady state in rat at 0.1 mg/kg, iv and 1 mg/kg, po; assay type: ADME, organism-based; settings: in vivo, read-out: Vdss; procedure, shortened: as §3
[11] = Oral bioavailability in rat at 1 mg/kg; assay type: ADME, organism-based; settings: in vivo
[12] = Cmax in rat at 0.1 mg/kg, iv and 1 mg/kg, po; assay type: ADME, organism-based; settings: in vivo; procedure, shortened: as §3
[13] = AUC in rat at 0.1 mg/kg, iv and 1 mg/kg, po; assay type: ADME, organism-based; settings: plasma; procedure, shortened: as §3

Sequence of Prostaglandin E2 receptor EP4 subtype (Mus musculus, UniProt P32240) (P32240 whole entry): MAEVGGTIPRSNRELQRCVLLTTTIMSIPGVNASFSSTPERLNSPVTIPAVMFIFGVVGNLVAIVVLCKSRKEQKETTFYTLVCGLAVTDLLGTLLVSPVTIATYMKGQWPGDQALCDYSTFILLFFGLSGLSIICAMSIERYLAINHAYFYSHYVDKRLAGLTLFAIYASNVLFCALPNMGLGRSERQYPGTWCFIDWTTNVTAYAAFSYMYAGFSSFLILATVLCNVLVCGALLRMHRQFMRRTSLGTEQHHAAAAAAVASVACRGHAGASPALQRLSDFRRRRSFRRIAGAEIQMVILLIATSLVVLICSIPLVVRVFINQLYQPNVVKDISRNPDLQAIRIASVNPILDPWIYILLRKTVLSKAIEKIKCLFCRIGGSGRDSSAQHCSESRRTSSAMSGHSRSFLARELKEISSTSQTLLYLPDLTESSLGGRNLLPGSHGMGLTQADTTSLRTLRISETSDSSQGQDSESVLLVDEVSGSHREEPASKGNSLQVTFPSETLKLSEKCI
Sequence of Prostaglandin E2 receptor EP4 subtype (Rattus norvegicus, UniProt P43114) (P43114 whole entry): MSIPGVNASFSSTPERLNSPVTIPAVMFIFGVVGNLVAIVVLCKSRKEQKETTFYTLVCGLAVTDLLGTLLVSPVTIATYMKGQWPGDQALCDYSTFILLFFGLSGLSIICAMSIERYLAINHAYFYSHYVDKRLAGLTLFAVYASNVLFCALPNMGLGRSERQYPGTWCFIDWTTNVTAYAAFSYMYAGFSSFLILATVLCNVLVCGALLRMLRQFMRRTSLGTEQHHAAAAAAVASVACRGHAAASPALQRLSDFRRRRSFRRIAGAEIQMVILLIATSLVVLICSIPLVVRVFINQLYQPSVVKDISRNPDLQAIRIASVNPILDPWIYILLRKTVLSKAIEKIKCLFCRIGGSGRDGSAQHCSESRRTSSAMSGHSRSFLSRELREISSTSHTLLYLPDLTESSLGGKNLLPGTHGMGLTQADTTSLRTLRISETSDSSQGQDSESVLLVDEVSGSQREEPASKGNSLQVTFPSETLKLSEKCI
Sequence of Prostaglandin E2 receptor EP2 subtype (Q62053 whole entry): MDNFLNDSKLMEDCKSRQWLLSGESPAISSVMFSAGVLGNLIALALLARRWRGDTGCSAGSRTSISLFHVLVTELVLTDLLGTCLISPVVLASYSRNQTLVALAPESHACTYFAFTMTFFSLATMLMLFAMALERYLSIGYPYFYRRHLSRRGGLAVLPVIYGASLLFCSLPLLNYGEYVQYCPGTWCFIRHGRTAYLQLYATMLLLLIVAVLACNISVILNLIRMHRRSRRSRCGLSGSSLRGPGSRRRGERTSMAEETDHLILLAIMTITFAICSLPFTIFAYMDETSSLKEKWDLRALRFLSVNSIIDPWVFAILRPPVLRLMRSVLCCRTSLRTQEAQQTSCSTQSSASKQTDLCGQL

Row | Ki [1] | EC50 [2] | Ki [3] | Ki [4] | Ki [5] | Cmax/dose (Rattus norvegicus [7]) | AUC/dose (Rattus norvegicus [8]) | clearance [9] | Vd [10] | bioavailability [11] | Cmax [12] | AUC [13] | Structure (SMILES) | ED50 (Rattus norvegicus [6])
1 | > 10000 nM | 1.4 nM |  |  |  |  |  |  |  |  |  |  | COCc1cccc(C[C@H](O)/C=C/[C@H]2[C@H](O)CC(=O)[C@@H]2CCSCCCC(=O)O)c1 | 
2 | > 10000 nM | 93 nM | > 10000 nM | 1900 nM | 2.4 nM |  |  |  |  |  |  |  | CCCc1cccc(C[C@H](O)/C=C/[C@H]2COC(=O)N2CCSCCCC(=O)O)c1 | 
3 | > 10000 nM | 15 nM | > 10000 nM | > 10000 nM | 10 nM | 1.6 ng/mL | 6.4 ng·h/mL | 35 mL/min/kg | 0.386 L/kg | 1.2% |  |  | COCc1cccc(C[C@H](O)/C=C/[C@H]2CCC(=O)N2CCCCCCC(=O)O)c1 | 1 mg/kg
4 | > 10000 nM | 10 nM | > 10000 nM | 450 nM | 0.38 nM |  |  |  |  |  |  |  | O=C(O)CCCCCCN1C(=S)CC[C@@H]1/C=C/[C@@H](O)Cc1cccc(C(F)(F)F)c1 | 
5 | > 10000 nM | 4.8 nM | > 10000 nM | 39 nM | 0.65 nM |  |  | 56 mL/min/kg | 0.792 L/kg | 3.5% | 2.7 ng/mL | 4 ng·h/mL | O=C(O)CCCSCCN1C(=O)SC[C@@H]1/C=C/[C@@H](O)Cc1ccccc1 | 1 mg/kg
6 | > 10000 nM | 29 nM | > 10000 nM | 2300 nM | 1.5 nM |  |  |  |  |  |  |  | O=C(O)CCCCCCN1C(=S)CC[C@@H]1/C=C/[C@@H](O)Cc1ccccc1 | 
7 | > 10000 nM | 7.3 nM | 1400 nM | 6300 nM | 2 nM |  |  | 102 mL/min/kg | 0.53 L/kg | 12.3% | 6.5 ng/mL | 20.6 ng·h/mL | COCc1cccc(C[C@H](O)/C=C/[C@H]2CCC(=S)N2CCCCCCC(=O)O)c1 | 3 mg/kg
8 | 4600 nM | 1.9 nM | > 10000 nM | 65 nM | 0.88 nM |  |  | 75 mL/min/kg | 0.538 L/kg | 8.6% | 10.4 ng/mL | 19.5 ng·h/mL | CCc1cccc(C[C@H](O)/C=C/[C@H]2CSC(=O)N2CCSCCCC(=O)O)c1 | 1 mg/kg
9 | > 10000 nM | 4.3 nM | > 10000 nM | 280 nM | 0.97 nM |  |  | 51 mL/min/kg | 0.512 L/kg | 5.5% | 5.3 ng/mL | 14.6 ng·h/mL | O=C(O)CCCSCCN1C(=O)SC[C@@H]1/C=C/[C@@H](O)Cc1cccc(C(F)(F)F)c1 | 1 mg/kg
10 | 2800 nM | 7.7 nM | 1700 nM | 980 nM | 0.5 nM |  |  | 61 mL/min/kg | 1.76 L/kg | 9.8% | 3.4 ng/mL | 29.9 ng·h/mL | Cc1cccc(C[C@H](O)/C=C/[C@H]2CCC(=S)N2CCSCCCC(=O)O)c1 | 1 mg/kg
11 | > 10000 nM | 2.4 nM | > 10000 nM | > 10000 nM | 1.2 nM |  |  | 47 mL/min/kg | 0.325 L/kg | 2% | 2.6 ng/mL | 6.1 ng·h/mL | COCc1cccc(C[C@H](O)/C=C/[C@H]2CSC(=O)N2CCSCCCC(=O)O)c1 | 1 mg/kg
12 | > 10000 nM | 24 nM | > 10000 nM | > 10000 nM | 7.2 nM |  |  |  |  |  |  |  | COCc1cccc(C[C@H](O)/C=C/[C@H]2COC(=O)N2CCSCCCC(=O)O)c1 | 
13 | > 10000 nM | 5.7 nM | > 10000 nM | 1800 nM | 1.5 nM |  |  |  |  |  |  |  | O=C(O)CCCSCCN1C(=O)SC[C@@H]1/C=C/[C@@H](O)Cc1cccc(F)c1 | 
14 | 2400 nM | 18 nM | > 10000 nM | 2700 nM | 7.9 nM |  |  |  |  |  |  |  | CCc1cccc(C[C@H](O)/C=C/[C@H]2COC(=O)N2CCSCCCC(=O)O)c1 | 
15 | > 10000 nM | 26 nM | > 10000 nM | 1700 nM | 0.69 nM |  |  |  |  |  |  |  | O=C(O)CCCCCCN1C(=S)CC[C@@H]1/C=C/[C@@H](O)Cc1cccc(F)c1 | 
16 | > 10000 nM | 36 nM | > 10000 nM | 6400 nM | 4.2 nM |  |  |  |  |  |  |  | O=C(O)CCCSCCN1C(=O)OC[C@@H]1/C=C/[C@@H](O)Cc1ccccc1 | 
17 | > 10000 nM | 27 nM | 6800 nM | 2000 nM | 0.4 nM |  |  |  |  |  |  |  | CCCc1cccc(C[C@H](O)/C=C/[C@H]2CCC(=S)N2CCCCCCC(=O)O)c1 | 
18 | > 10000 nM | 9.4 nM | 1100 nM | 2300 nM | 0.83 nM |  |  |  |  |  |  |  | CCc1cccc(C[C@H](O)/C=C/[C@H]2CCC(=S)N2CCCCCCC(=O)O)c1 | 
19 | > 10000 nM | 450 nM | > 10000 nM | > 10000 nM | 28 nM |  |  |  |  |  |  |  | O=C(O)CCCSCCN1C(=O)OC[C@@H]1/C=C/[C@@H](O)Cc1cccc(-c2ccccc2)c1 | 
20 | 4400 nM | 33 nM | > 10000 nM | 2800 nM | 2.5 nM |  |  | 47 mL/min/kg | 0.291 L/kg | 4.5% | 5.4 ng/mL | 16.1 ng·h/mL | Cc1cccc(C[C@H](O)/C=C/[C@H]2COC(=O)N2CCSCCCC(=O)O)c1 | > 1 mg/kg
21 | > 10000 nM | 160 nM | > 10000 nM | 1700 nM | 29 nM |  |  |  |  |  |  |  | O=C(O)CCCSCCN1C(=O)OC[C@@H]1/C=C/[C@@H](O)Cc1cccc(OC(F)(F)F)c1 | 
22 | 1200 nM | 35 nM | > 10000 nM | 4000 nM | 20 nM |  |  |  |  |  |  |  | O=C(O)CCCSCCN1C(=O)OC[C@@H]1/C=C/[C@@H](O)Cc1cccc(F)c1 | 
23 | > 10000 nM | 12 nM | > 10000 nM | 1600 nM | 2 nM |  |  | 67 mL/min/kg | 0.631 L/kg | 6.7% | 3.8 ng/mL | 16.7 ng·h/mL | O=C(O)CCCSCCN1C(=O)OC[C@@H]1/C=C/[C@@H](O)Cc1cccc(C(F)(F)F)c1 | 3 mg/kg
24 | > 10000 nM | 6.1 nM | > 10000 nM | 1200 nM | 0.98 nM |  |  | 52 mL/min/kg | 1.28 L/kg | 6.3% | 11.4 ng/mL | 17.7 ng·h/mL | CCCc1cccc(C[C@H](O)/C=C/[C@H]2CSC(=O)N2CCSCCCC(=O)O)c1 | 1 mg/kg
25 | > 10000 nM | 1.3 nM | 8500 nM | > 10000 nM | 8 nM |  |  |  |  |  |  |  | COCc1cccc(C[C@H](O)/C=C/[C@H]2CCC(=O)N2CCSCCCC(=O)O)c1 | 
26 | > 10000 nM | 23 nM | > 10000 nM | 630 nM | 1.5 nM |  |  |  |  |  |  |  | O=C(O)CCCSCCN1C(=O)OC[C@@H]1/C=C/[C@@H](O)Cc1cccc(Cl)c1 | 
27 | > 10000 nM | 1.1 nM | 470 nM | 190 nM | 2.4 nM |  |  |  |  |  |  |  | COCc1cccc(C[C@H](O)/C=C/[C@H]2CCC(=O)[C@@H]2CCSCCCC(=O)O)c1 | 
